Measured values reported in ChEMBL document CHEMBL1144120, “In vitro evaluation of antifungal properties of phenylpropanoids and related compounds acting against dermatophytes” (1999).
In brackets after ≈: the same amount, converted by molar mass. Activity calls are given as the source filed them. The calls are words filed in the database; no cut-off is given here.

Key:
Saccharomyces cerevisiae = assay: Antifungal activity against Saccharomyces cerevisiae ATCC 9763 by agar dilution method; format: functional, organism-based
In short: (§1)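 Sabouraud chloramphenicol agar dilution in 96-well plates. Strains were grown on Sabouraud chloramphenicol agar slants for 48 h at 30 °C and suspended in sterile distilled water, adjusted to 10^6 viable cells/mL. DMSO stocks were serially two-fold diluted into the agar to give 0.10–50 µg/mL, with DMSO ≤2% final. 5 µL inoculum per well; incubated 24, 48 or 72 h at 30 °C per control growth; MIC recorded.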

[1] = test system: Trichophyton mentagrophytes; assay: Antifungal activity against Trichophyton mentagrophytes ATCC by agar dilution method; format: functional
In short: (§2)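 Dermatophytes were tested by agar dilution on Sabouraud chloramphenicol agar in 96-well plates. DMSO stock solutions were serially two-fold diluted into the medium to give final concentrations of 0.10–50 µg/mL, with DMSO not exceeding 2%. Each well received 5 µL of spore suspension.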

Trichophyton rubrum [2] = assay: Antifungal activity against Trichophyton rubrum C 113 by agar dilution method; format: functional; in short: as §2
Aspergillus flavus = assay: Antifungal activity against Aspergillus flavus ATCC 9170 by agar dilution method; format: functional, organism-based; in short: as §1
Nannizzia gypsea [3] = assay: Antifungal activity against Microsporum gypseum C 115 up to 50 ug/mL by agar dilution method; format: functional, organism-based; in short: as §2
Microsporum canis [4] = assay: Antifungal activity against Microsporum canis C 112 by agar dilution method; format: functional; in short: as §2
[5] = test system: Trichophyton mentagrophytes; assay: Antifungal activity against Trichophyton mentagrophytes ATCC 9972 up to 50 ug/mL by agar dilution method; format: functional, organism-based; in short: as §2
Nannizzia gypsea [6] = assay: Antifungal activity against Microsporum gypseum C 115 by agar dilution method; format: functional; in short: as §2
Microsporum canis [7] = assay: Antifungal activity against Microsporum canis C 112 up to 50 ug/mL by agar dilution method; format: functional, organism-based; in short: as §2
Aspergillus niger = assay: Antifungal activity against Aspergillus niger ATCC 9029 by agar dilution method; format: functional, organism-based; in short: as §1
Candida albicans = assay: Antifungal activity against Candida albicans ATCC 10231 by agar dilution method; format: functional, organism-based; in short: as §1
Epidermophyton floccosum [8] = assay: Antifungal activity against Epidermophyton floccosum C 114 by agar dilution method; format: functional; in short: as §2
Trichophyton rubrum [9] = assay: Antifungal activity against Trichophyton rubrum C 113 up to 50 ug/mL by agar dilution method; format: functional, organism-based; in short: as §2
Aspergillus fumigatus = assay: Antifungal activity against Aspergillus fumigatus ATCC 26934 by agar dilution method; format: functional, organism-based; in short: as §1
Epidermophyton floccosum [10] = assay: Antifungal activity against Epidermophyton floccosum C 114 up to 50 ug/mL by agar dilution method; format: functional, organism-based; in short: as §2
Cryptococcus neoformans = assay: Antifungal activity against Cryptococcus neoformans ATCC 32264 by agar dilution method; format: functional, organism-based; in short: as §1

| Structure (SMILES) | Activity (Saccharomyces cerevisiae) | MIC [1] | MIC (Trichophyton rubrum [2]) | Activity (Aspergillus flavus) | Activity (Nannizzia gypsea [3]) | MIC (Microsporum canis [4]) | Activity [5] | MIC (Nannizzia gypsea [6]) | Activity (Microsporum canis [7]) | Activity (Aspergillus niger) | Activity (Candida albicans) | MIC (Epidermophyton floccosum [8]) | Activity (Trichophyton rubrum [9]) | Activity (Aspergillus fumigatus) | Activity (Epidermophyton floccosum [10]) | Activity (Cryptococcus neoformans) |
| --- | --- | --- | --- | --- | --- | --- | --- | --- | --- | --- | --- | --- | --- | --- | --- | --- |
| CC(C)(C)C(=O)c1ccccc1 | inactive | > 50 µg/mL | > 50 µg/mL | inactive | inactive | > 50 µg/mL | inactive | > 50 µg/mL | inactive | inactive | inactive | 50 µg/mL (≈ 308 µM) | inactive | inactive | inactive | inactive |
| C=CCc1ccc(O)c(OC)c1 [EUGENOL] | inactive | > 50 µg/mL | > 50 µg/mL | inactive | inactive | > 50 µg/mL | inactive | > 50 µg/mL | inactive | inactive | inactive | > 50 µg/mL | inactive | inactive | inactive | inactive |
| C/C=C\c1ccc(O)c(OC)c1 [ISOEUGENOL] | inactive | > 50 µg/mL | > 50 µg/mL | inactive | inactive | > 50 µg/mL | inactive | > 50 µg/mL | inactive | inactive | inactive | > 50 µg/mL | inactive | inactive | inactive | inactive |
| CCC(O)c1ccc(OC)c(OC)c1 (configuration not stated) | inactive | > 50 µg/mL | > 50 µg/mL | inactive | inactive | > 50 µg/mL | inactive | > 50 µg/mL | inactive | inactive | inactive | 50 µg/mL (≈ 255 µM) | inactive | inactive | inactive | inactive |
| COc1cc(C(=O)C(C)Cl)cc(OC)c1OC (configuration not stated) | inactive | 15 µg/mL (≈ 58 µM) | 10 µg/mL (≈ 38.7 µM) | inactive | inactive | 6.25 µg/mL (≈ 24.2 µM) | inactive | 12.5 µg/mL (≈ 48.3 µM) | inactive | inactive | inactive | 0.5 µg/mL (≈ 1.93 µM) | inactive | inactive | inactive | inactive |
| CC(Br)C(=O)c1ccc2c(c1)OCO2 (configuration not stated) | inactive | 20 µg/mL (≈ 77.8 µM) | 12.5 µg/mL (≈ 48.6 µM) | inactive | – | 3.12 µg/mL (≈ 12.1 µM) | inactive | 25 µg/mL (≈ 97.2 µM) | – | inactive | inactive | 6.25 µg/mL (≈ 24.3 µM) | – | inactive | – | inactive |
| CC(Cl)C(=O)c1ccc2c(c1)OCO2 (configuration not stated) | inactive | 25 µg/mL (≈ 118 µM) | 10 µg/mL (≈ 47 µM) | inactive | inactive | 12.5 µg/mL (≈ 58.8 µM) | inactive | 12.5 µg/mL (≈ 58.8 µM) | inactive | inactive | inactive | 6.25 µg/mL (≈ 29.4 µM) | inactive | inactive | inactive | inactive |
| CC(Cl)C(=O)c1cc2ccccc2c2ccccc12 (configuration not stated) | inactive | 3 µg/mL (≈ 11.2 µM) | 1.5 µg/mL (≈ 5.58 µM) | inactive | inactive | 3 µg/mL (≈ 11.2 µM) | inactive | 10 µg/mL (≈ 37.2 µM) | – | inactive | inactive | 15 µg/mL (≈ 55.8 µM) | inactive | inactive | inactive | inactive |
| CCC(=O)c1cc2ccccc2c2ccccc12 | inactive | 3 µg/mL (≈ 12.8 µM) | 6.25 µg/mL (≈ 26.7 µM) | inactive | – | 3 µg/mL (≈ 12.8 µM) | – | 6.25 µg/mL (≈ 26.7 µM) | – | inactive | inactive | 20 µg/mL (≈ 85.4 µM) | – | inactive | – | inactive |
| CC(=O)N1CCN(c2ccc(OCC3COC(Cn4ccnc4)(c4ccc(Cl)cc4Cl)O3)cc2)CC1 (configuration not stated) [KETOCONAZOLE] | inactive | 12.5 µg/mL (≈ 23.5 µM) | 15 µg/mL (≈ 28.2 µM) | inactive | – | 15 µg/mL (≈ 28.2 µM) | – | 6.25 µg/mL (≈ 11.8 µM) | – | inactive | inactive | 25 µg/mL (≈ 47 µM) | – | inactive | – | inactive |
| CC(C)C(=O)c1cc2ccccc2c2ccccc12 | inactive | 6.25 µg/mL (≈ 25.2 µM) | 20 µg/mL (≈ 80.5 µM) | inactive | – | 20 µg/mL (≈ 80.5 µM) | – | 20 µg/mL (≈ 80.5 µM) | – | inactive | inactive | 20 µg/mL (≈ 80.5 µM) | – | inactive | – | inactive |
| C[C@@H]1[C@H](O)[C@@H](C)/C=C/C=C/C=C/C=C/C=C/C=C/C=C/[C@H](O[C@@H]2O[C@H](C)[C@@H](O)[C@H](N)[C@@H]2O)C[C@@H]2O[C@](O)(C[C@@H](O)C[C@@H](O)[C@H](O)CC[C@@H](O)C[C@@H](O)CC(=O)O[C@H]1C)C[C@H](O)[C@H]2C(=O)O [AMPHOTERICIN B] | inactive | 6.25 µg/mL (≈ 6.76 µM) | 25 µg/mL (≈ 27.1 µM) | inactive | – | > 50 µg/mL | – | 6.25 µg/mL (≈ 6.76 µM) | – | inactive | inactive | 0.3 µg/mL (≈ 0.325 µM) | – | inactive | – | inactive |
| CC(C)C(O)c1cc2ccccc2c2ccccc12 (configuration not stated) | inactive | 6.25 µg/mL (≈ 25 µM) | 10 µg/mL (≈ 39.9 µM) | inactive | – | 6.25 µg/mL (≈ 25 µM) | – | 6.25 µg/mL (≈ 25 µM) | – | inactive | inactive | 10 µg/mL (≈ 39.9 µM) | – | inactive | – | inactive |
| COc1ccc(C(=O)C(C)Br)cc1OC (configuration not stated) | inactive | 25 µg/mL (≈ 91.5 µM) | > 50 µg/mL | inactive | – | 12.5 µg/mL (≈ 45.8 µM) | inactive | 40 µg/mL (≈ 146 µM) | – | inactive | inactive | 3 µg/mL (≈ 11 µM) | inactive | inactive | – | inactive |
| c1ccc2c(c1)ccc1ccccc12 [PHENANTHRENE] | inactive | > 50 µg/mL | > 50 µg/mL | inactive | – | > 50 µg/mL | – | > 50 µg/mL | – | inactive | inactive | > 50 µg/mL | – | inactive | – | inactive |
| COc1ccc(C(=O)C(C)Cl)cc1OC (configuration not stated) | inactive | 12.5 µg/mL (≈ 54.7 µM) | 10 µg/mL (≈ 43.7 µM) | inactive | – | 3.12 µg/mL (≈ 13.6 µM) | inactive | 12.5 µg/mL (≈ 54.7 µM) | – | inactive | inactive | 0.15 µg/mL (≈ 0.656 µM) | – | inactive | – | inactive |
| CC(C)C(O)c1ccc2ccccc2c1 (configuration not stated) | inactive | 12.5 µg/mL (≈ 62.4 µM) | 12.5 µg/mL (≈ 62.4 µM) | inactive | – | 25 µg/mL (≈ 125 µM) | – | 25 µg/mL (≈ 125 µM) | – | inactive | inactive | 25 µg/mL (≈ 125 µM) | inactive | inactive | – | inactive |
| CC(Br)C(=O)C1CCCCC1 (configuration not stated) | inactive | 50 µg/mL (≈ 228 µM) | > 50 µg/mL | inactive | – | > 50 µg/mL | – | > 50 µg/mL | – | inactive | inactive | > 50 µg/mL | – | inactive | – | inactive |
| c1ccc2ccccc2c1 [NAPHTHALENE] | inactive | > 50 µg/mL | > 50 µg/mL | inactive | – | > 50 µg/mL | – | > 50 µg/mL | – | inactive | inactive | > 50 µg/mL | – | inactive | – | inactive |
| COc1cc(C(=O)C(C)Br)cc(OC)c1OC (configuration not stated) | inactive | 12.5 µg/mL (≈ 41.2 µM) | > 50 µg/mL | inactive | inactive | 15 µg/mL (≈ 49.5 µM) | inactive | 50 µg/mL (≈ 165 µM) | – | inactive | inactive | 8 µg/mL (≈ 26.4 µM) | inactive | inactive | – | inactive |
